Experiments:
[1] = molecular target: T1, 5-hydroxytryptamine receptor 1A (Rattus norvegicus, UniProt P19327); test: Displacement of [3H]-8-OHDPAT from 5-HT1A receptor in rat hippocampal membranes after 30 mins; type: cell membranes, Hippocampus, Membrane
T1 sequence (P19327 whole entry): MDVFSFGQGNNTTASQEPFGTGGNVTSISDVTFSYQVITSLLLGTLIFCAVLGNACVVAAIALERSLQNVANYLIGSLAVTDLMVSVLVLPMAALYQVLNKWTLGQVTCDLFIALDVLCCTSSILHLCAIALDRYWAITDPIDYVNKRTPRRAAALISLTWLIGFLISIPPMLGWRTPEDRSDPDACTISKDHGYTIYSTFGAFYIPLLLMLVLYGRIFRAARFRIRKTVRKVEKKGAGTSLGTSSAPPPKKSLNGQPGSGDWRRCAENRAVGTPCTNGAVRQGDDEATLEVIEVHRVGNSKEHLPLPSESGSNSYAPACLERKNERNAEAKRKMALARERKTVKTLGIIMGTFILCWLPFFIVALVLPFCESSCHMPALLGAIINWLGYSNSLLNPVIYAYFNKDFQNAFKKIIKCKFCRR

[2] = molecular target: T2, Alpha-1D adrenergic receptor (Homo sapiens, UniProt P25100); test: Displacement of [3H]prazosin from human alpha-1D adrenoreceptor expressed in CHO cells after 30 mins; type: cell-based
T2 sequence (P25100 whole entry): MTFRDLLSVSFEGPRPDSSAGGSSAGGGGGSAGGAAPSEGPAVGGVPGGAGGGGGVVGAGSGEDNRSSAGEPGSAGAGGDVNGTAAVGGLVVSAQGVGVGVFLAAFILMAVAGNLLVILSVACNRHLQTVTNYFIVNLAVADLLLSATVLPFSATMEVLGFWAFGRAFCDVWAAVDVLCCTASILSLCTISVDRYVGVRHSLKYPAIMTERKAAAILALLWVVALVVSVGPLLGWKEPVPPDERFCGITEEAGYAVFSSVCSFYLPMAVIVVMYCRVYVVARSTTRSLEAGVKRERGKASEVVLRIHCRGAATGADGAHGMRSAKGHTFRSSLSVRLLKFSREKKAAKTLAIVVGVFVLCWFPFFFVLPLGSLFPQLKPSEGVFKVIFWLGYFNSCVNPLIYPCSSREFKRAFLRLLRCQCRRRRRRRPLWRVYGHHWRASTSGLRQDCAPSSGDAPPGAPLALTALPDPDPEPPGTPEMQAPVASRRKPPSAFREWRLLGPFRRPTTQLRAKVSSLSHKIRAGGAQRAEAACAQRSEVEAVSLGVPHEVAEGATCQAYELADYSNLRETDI
In short: (§1)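 Membranes from CHO cells expressing each α₁-AR subtype, incubated 30 min at 25 °C in 50 mM Tris HCl pH 7.7 with 10 μM pargyline and 0.1% ascorbic acid, plus 0.5 nM [³H]prazosin and varying test compound concentrations. Nonspecific binding was defined with 1 μM prazosin.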

[3] = molecular target: T3, Alpha-1B adrenergic receptor (Homo sapiens, UniProt P35368); test: Displacement of [3H]prazosin from human alpha-1B adrenoreceptor expressed in CHO cells after 30 mins; type: cell-based; in short: as §1
T3 sequence (P35368 whole entry): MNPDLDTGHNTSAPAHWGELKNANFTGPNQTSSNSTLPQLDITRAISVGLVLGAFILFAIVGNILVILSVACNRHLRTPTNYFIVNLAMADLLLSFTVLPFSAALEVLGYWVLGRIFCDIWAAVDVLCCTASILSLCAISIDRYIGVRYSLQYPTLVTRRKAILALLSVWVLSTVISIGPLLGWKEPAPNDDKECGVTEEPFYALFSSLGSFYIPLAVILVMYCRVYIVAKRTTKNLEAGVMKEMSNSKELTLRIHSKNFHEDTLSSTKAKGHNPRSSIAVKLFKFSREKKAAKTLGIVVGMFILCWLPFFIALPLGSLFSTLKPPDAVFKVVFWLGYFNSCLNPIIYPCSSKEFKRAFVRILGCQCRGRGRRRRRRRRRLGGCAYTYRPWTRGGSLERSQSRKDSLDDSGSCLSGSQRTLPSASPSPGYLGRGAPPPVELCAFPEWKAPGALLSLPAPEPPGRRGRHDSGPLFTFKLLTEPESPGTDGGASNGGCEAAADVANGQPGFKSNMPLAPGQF

[4] = molecular target: T4, Alpha-1A adrenergic receptor (Homo sapiens, UniProt P35348); test: Displacement of [3H]prazosin from human alpha-1A adrenoreceptor expressed in CHO cells after 30 mins; type: cell-based; in short: as §1
T4 sequence (P35348 whole entry): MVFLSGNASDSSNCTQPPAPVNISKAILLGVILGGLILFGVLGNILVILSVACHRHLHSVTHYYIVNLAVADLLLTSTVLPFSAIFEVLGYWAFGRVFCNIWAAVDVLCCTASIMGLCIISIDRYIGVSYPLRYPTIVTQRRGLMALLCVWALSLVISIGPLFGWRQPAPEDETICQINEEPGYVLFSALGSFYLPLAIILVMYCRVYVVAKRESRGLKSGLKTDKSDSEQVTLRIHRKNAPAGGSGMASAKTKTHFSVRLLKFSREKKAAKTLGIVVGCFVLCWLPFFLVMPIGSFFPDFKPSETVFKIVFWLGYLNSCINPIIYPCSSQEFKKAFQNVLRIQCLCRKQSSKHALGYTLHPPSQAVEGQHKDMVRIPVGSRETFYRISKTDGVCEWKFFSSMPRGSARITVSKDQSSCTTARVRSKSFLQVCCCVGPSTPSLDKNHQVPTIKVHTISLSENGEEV

Row | Ki [1] [nM] | Ki [2] [nM] | Ki [3] [nM] | Ki [4] [nM] | Compound
1 | 219 | 83.2 | 372 | 31.6 | COc1ccc2c(c1OCCNC[C@@H]1COc3ccccc3O1)NCC2
2 | 1700 | 1350 | 1910 | 437 | COc1ccc2cc[nH]c2c1OCCNC[C@@H]1COc2ccccc2O1
3 | 11 | 18.2 | 126 | 9.12 | COc1ccc2ccoc2c1OCCNC[C@@H]1COc2ccccc2O1
4 | 162 | 18.2 | 162 | 17 | COc1ccc2c(c1OCCNC[C@@H]1COc3ccccc3O1)OCC2

— ChEMBL document CHEMBL2417545, “6-methoxy-7-benzofuranoxy and 6-methoxy-7-indolyloxy analogues of 2-[2-(2,6-Dimethoxyphenoxy)ethyl]aminomethyl-1,4-benzodioxane (WB4101):1 discovery of a potent and selective α1D-adrenoceptor antagonist” (J Med Chem, 2013)
